These results are taken from ChEMBL document CHEMBL1141908, “Inositol tripyrophosphate: a new membrane permeant allosteric effector of haemoglobin” (2005).

For test [1], the species on record is Mus musculus. Briefly: In vitro P50 value of whole blood of murine was determined after incubation with compound (concentration 30 mM). Format: functional. The essentials:
(§1)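 Whole blood (human, murine or porcine) incubated 1:1 vol/vol with effector solution at 290–310 mOsM, pH 7, for 60 min at 37 C. Cells then washed three times in 20 mM bis-Tris, pH 7, 308 mOsM. Hb–O2 curves read on a Hemox Analyzer in 20 mM Hemox buffer, pH 7.1–7.2, 37 C. P50 shift in % reported as mean of four values ± SD.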

Test [2] is filed under the species Mus musculus. The test can be described thus: In vitro percent P50 value of whole blood of murine was determined after incubation with compound (concentration 30 mM). The class given is functional. The essentials:
as §1

Test [3] deals with Hemoglobin beta chain (Mus musculus) (UniProt P02089). The test can be described thus: In vitro percent P50 value of free haemoglobin of murine was determined after incubation with compound (concentration 60 mM). Format: functional. The essentials: (§2)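 Free haemoglobin (human or murine) was mixed with a 60 mM compound solution adjusted to pH 6.9–7.1. Oxy-Hb dissociation curves were recorded on a Hemox Analyzer. P50 is the O2 partial pressure at 50% Hb saturation, and the shift is expressed as a percentage of untreated Hb. Means of three to ten P50 values were calculated, depending on the compound and species.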

Test [4] has the same target. The test can be described thus: In vitro P50 value of free haemoglobin of murine was determined after incubation with compound (concentration 60 mM). Format: functional. A digest of the protocol: as §2
Test [5] can be described thus: In vitro P50 value of free haemoglobin of human was determined after incubation with compound (concentration 60 mM).
Test [6] is described as follows: In vitro percent P50 value of free haemoglobin of human was determined after incubation with compound (concentration 60 mM).
The species entered for test [7] is Homo sapiens. Briefly: In vitro percent P50 value of whole blood of human was determined after incubation with compound (concentration 30 mM). Format: functional. The essentials:
as §1

The species entered for test [8] is Homo sapiens. The test can be described thus: In vitro P50 value of whole blood of human was determined after incubation with compound (concentration 30 mM). The class given is functional. The essentials:
as §1

Test [9] deals with Hemoglobin subunit beta (Sus scrofa) (UniProt P02067). Briefly: In vitro percent P50 value of free haemoglobin of procine was determined after incubation with compound (concentration 60 mM). Format: functional. The essentials:
(§3)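 Porcine free Hb mixed with the effector solution (60 mM; pH adjusted to 6.9–7.1). Hb–O2 dissociation curves recorded on a Hemox Analyzer. P50 is the pO2 at 50% Hb saturation. Shift reported as % change versus control; means of three P50 values.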

The target is the same in test [10]. The test can be described thus: In vitro P50 value of free haemoglobin of procine was determined after incubation with compound (concentration 60 mM). Format: functional. A digest of the protocol:
as §3

Test [11] is filed under the species Mus musculus. Briefly: In vitro percent P50 value of whole blood of murine was determined after incubation with compound (concentration 60 mM). Format: functional. A digest of the protocol:
as §1

Test [12] in a line: In vitro P50 value of whole blood of procine was determined after incubation with compound (concentration 30 mM). Format: functional, Sus scrofa. The conditions noted are these: in the assay text read “concentration 60 mM” for “concentration 30 mM”. A digest of the protocol: as §1
Test [13] can be described thus: In vitro percent P50 value of whole blood of procine was determined after incubation with compound (concentration 60 mM). The class given is functional, Sus scrofa. A digest of the protocol: as §1
For test [14], the species on record is Mus musculus. Briefly: In vitro percent P50 value of whole blood of murine was determined after incubation with compound (concentration 4 mM). The class given is functional. A digest of the protocol:
as §1

The species entered for test [15] is Homo sapiens. The test can be described thus: In vitro percent P50 value of whole blood of human was determined after incubation with compound (concentration 60 mM). The class given is functional. The essentials: as §1

SMILES strings stand for the structures. Several values for one entry are separate records, joined by “and”; a condition that tells them apart may be missing. Equal values may be shown once.

Hemoglobin beta chain (Mus musculus), sequence (P02089 whole entry): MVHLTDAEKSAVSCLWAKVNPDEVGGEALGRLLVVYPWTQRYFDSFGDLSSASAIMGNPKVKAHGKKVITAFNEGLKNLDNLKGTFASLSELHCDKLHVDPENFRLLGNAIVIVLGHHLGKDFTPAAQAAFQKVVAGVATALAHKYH
Hemoglobin subunit beta (Sus scrofa), sequence (P02067 whole entry): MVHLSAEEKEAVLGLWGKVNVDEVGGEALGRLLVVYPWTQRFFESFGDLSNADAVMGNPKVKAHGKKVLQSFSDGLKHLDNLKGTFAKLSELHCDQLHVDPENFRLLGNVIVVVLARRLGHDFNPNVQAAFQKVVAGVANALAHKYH

Consider `CN(C)C1CCCCC1.CN(C)C1CCCCC1.CN(C)C1CCCCC1.CN(C)C1CCCCC1.CN(C)C1CCCCC1.CN(C)C1CCCCC1.O=P1(O)OC2C3OP(=O)(O)OP(=O)(O)OC3C3OP(=O)(O)OP(=O)(O)OC3C2OP(=O)(O)O1` (centres undefined) [listing 1 of 2 here], for which the P50 turned out to be 45.5 Torr in test [1] and 20% in [2].

As to `O=P1(O)OC2C3OP(=O)(O)OP(=O)(O)OC3C3OP(=O)(O)OP(=O)(O)OC3C2OP(=O)(O)O1.c1ccncc1.c1ccncc1.c1ccncc1.c1ccncc1.c1ccncc1` (centres undefined), the P50 in [3] was 100%; in test [4], 50 Torr; in test [5], 31.6 Torr; in [6] it was 107%.

Regarding `NC1CCCCCC1.NC1CCCCCC1.NC1CCCCCC1.NC1CCCCCC1.NC1CCCCCC1.NC1CCCCCC1.O=P1(O)OC2C3OP(=O)(O)OP(=O)(O)OC3C3OP(=O)(O)OP(=O)(O)OC3C2OP(=O)(O)O1` (centres undefined) [listing 1 of 2 here], the figures for the P50 in test [3] and in test [4] were 76% and 43.8 Torr, respectively.

On to `O=P1(O)OC2C3OP(=O)(O)OP(=O)(O)OC3C3OP(=O)(O)OP(=O)(O)OC3C2OP(=O)(O)O1.c1ccncc1.c1ccncc1.c1ccncc1.c1ccncc1.c1ccncc1` (centres undefined) [ITPP PYRIDINIUM SALT], for which the P50 in [7] is reported as 10%; in test [1], 42.7 Torr; in test [2], 13%; in test [8], 24.3 Torr.

As for `O=P1(O)OC2C3OP(=O)(O)OP(=O)(O)OC3C3OP(=O)(O)OP(=O)(O)OC3C2OP(=O)(O)O1` (centres undefined), the P50 in test [3] was 189% [middle of 4 runs]; in test [4] it was 69.7 Torr [middle of 4 runs]; in [5], 49.8 Torr and 33.1 Torr; in [9] it was 209%; in [10] it was 68.1 Torr; in [6], 225% and 170%.

For `C1CNCCN1.C1CNCCN1.C1CNCCN1.O=P1(O)OC2C3OP(=O)(O)OP(=O)(O)OC3C3OP(=O)(O)OP(=O)(O)OC3C2OP(=O)(O)O1` (centres undefined) [ITPP TRIPIPERAZINIUM SALT], the P50 in [1] is given as 42.3 Torr; in test [2] it was 8%.

As to `C1CNCCN1.C1CNCCN1.C1CNCCN1.C1CNCCN1.C1CNCCN1.C1CNCCN1.O=P1(O)OC2C3OP(=O)(O)OP(=O)(O)OC3C3OP(=O)(O)OP(=O)(O)OC3C2OP(=O)(O)O1` (centres undefined) [ITPP PIPERAZINIUM], the P50 in test [1] was 41.9 Torr; in [2] it was 7%.

Consider `O=P1([O-])OC2C3OP(=O)([O-])OP(=O)([O-])OC3C3OP(=O)([O-])OP(=O)([O-])OC3C2OP(=O)([O-])O1.[Ca+2].[Ca+2].[Ca+2]` (centres undefined), for which the P50 is 25% in [7], 55.3 Torr in test [1], 38% in [11] and 31 Torr in [8].

As to `NC1CCCCCCC1.NC1CCCCCCC1.NC1CCCCCCC1.NC1CCCCCCC1.NC1CCCCCCC1.NC1CCCCCCC1.O=P1(O)OC2C3OP(=O)(O)OP(=O)(O)OC3C3OP(=O)(O)OP(=O)(O)OC3C2OP(=O)(O)O1` (centres undefined) [listing 1 of 2 here], the P50 in test [1] worked out at 41.7 Torr; in test [2] it was 10%.

Consider `O=P1([O-])OC2C3OP(=O)([O-])OP(=O)([O-])OC3C3OP(=O)([O-])OP(=O)([O-])OC3C2OP(=O)([O-])O1.[Na+].[Na+].[Na+].[Na+].[Na+].[Na+]` (centres undefined) [ITPP SODIUM SALT], for which the P50 was 44.2 Torr in [12]; 40% in test [13]; 29% in [14]; 39% in [15]; 30.8 Torr in test [8].

As to `CN(C)C1CCCCC1.CN(C)C1CCCCC1.CN(C)C1CCCCC1.CN(C)C1CCCCC1.CN(C)C1CCCCC1.CN(C)C1CCCCC1.O=P1(O)OC2C3OP(=O)(O)OP(=O)(O)OC3C3OP(=O)(O)OP(=O)(O)OC3C2OP(=O)(O)O1` (centres undefined) [listing 2 of 2 here], the P50 in [3] stood at 81%; in [4] it was 45.1 Torr.

For the compound `NC1CCCCCC1.NC1CCCCCC1.NC1CCCCCC1.NC1CCCCCC1.NC1CCCCCC1.NC1CCCCCC1.O=P1(O)OC2C3OP(=O)(O)OP(=O)(O)OC3C3OP(=O)(O)OP(=O)(O)OC3C2OP(=O)(O)O1` (centres undefined) [listing 2 of 2 here], the P50 in test [1] came out at 41.3 Torr; in test [2], 9%.

As to `NC1CCCCCCC1.NC1CCCCCCC1.NC1CCCCCCC1.NC1CCCCCCC1.NC1CCCCCCC1.NC1CCCCCCC1.O=P1(O)OC2C3OP(=O)(O)OP(=O)(O)OC3C3OP(=O)(O)OP(=O)(O)OC3C2OP(=O)(O)O1` (centres undefined) [listing 2 of 2 here], the P50 was 23% in test [3] and 30.6 Torr in test [4].
